Data: ChEMBL document CHEMBL1156325, “Novel acyl coenzyme A (CoA): diacylglycerol acyltransferase-1 inhibitors: synthesis and biological activities of diacylethylenediamine derivatives” (Bioorg Med Chem, 2010)
Converted amounts (≈) assume the structure as drawn.

Tests used:
[1] = target: T1, Diacylglycerol O-acyltransferase 1 (Mus musculus, UniProt Q9Z2A7); test: Inhibition of DGAT1 in mouse C2C12 cells assessed as suppression of [14C]triglyceride accumulation pretreated for 20 mins before [14C]oleic acid challenge measured after 20 mins by TLC analysis; type: cell-based
T1 sequence (Q9Z2A7 whole entry): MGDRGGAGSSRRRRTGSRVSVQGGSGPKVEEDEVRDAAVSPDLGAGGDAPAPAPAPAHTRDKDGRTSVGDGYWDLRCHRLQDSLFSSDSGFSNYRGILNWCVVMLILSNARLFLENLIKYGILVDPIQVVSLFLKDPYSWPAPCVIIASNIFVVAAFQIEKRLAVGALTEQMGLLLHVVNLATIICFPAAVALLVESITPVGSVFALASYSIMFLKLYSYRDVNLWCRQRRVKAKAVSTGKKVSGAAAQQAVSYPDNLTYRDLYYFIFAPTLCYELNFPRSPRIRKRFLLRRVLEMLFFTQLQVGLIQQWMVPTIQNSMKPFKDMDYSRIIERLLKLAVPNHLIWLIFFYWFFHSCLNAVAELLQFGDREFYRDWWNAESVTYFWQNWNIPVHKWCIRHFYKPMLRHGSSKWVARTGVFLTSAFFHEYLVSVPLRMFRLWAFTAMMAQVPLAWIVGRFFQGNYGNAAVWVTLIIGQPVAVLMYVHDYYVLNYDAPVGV
In short: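 C2C12 cell suspension (10⁶ cells/mL final) was preincubated with serial compound dilutions at 37 °C for 20 min. [¹⁴C]-oleic acid substrate was then added with 0.001% fatty-acid-free BSA, 0.2% ethanol and 0.1% DMSO final. After 20 min at 37 °C, reactions were stopped with chloroform/methanol (1:2). Chloroform-phase lipids were separated by TLC (hexane/ether/ethyl acetate/acetic acid 255:30:15:0.6).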

[2] = Metabolic stability in human liver microsomes at 1 umol/L after 20 mins by HPLC assessed per mg of protein; type: ADME, Microsome; conditions: read-out: Stability
In short: (§1)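 Hepatic microsomes (0.2 mg/mL protein) were incubated at 37 °C for 0 and 20 min with an NADPH-generating system added at 10% of reaction volume. The system held 50 mmol/L MgCl₂, 50 mmol/L glucose-6-phosphate, 5 mmol/L β-NADP⁺ and 15 unit/mL G6PDH. Reactions were stopped with an equal volume of acetonitrile, run in duplicate. Parent disappearance was measured by HPLC-UV and expressed as %/min/mg.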

[3] = Metabolic stability in rat liver microsomes at 1 umol/L after 20 mins by HPLC assessed per mg of protein; type: ADME, Microsome; conditions: read-out: Stability; in short: as §1
[4] = Metabolic stability in mouse liver microsomes at 1 umol/L after 20 mins by HPLC assessed per mg of protein; type: ADME, Microsome; conditions: read-out: Stability; in short: as §1
[5] = target: T2, Diacylglycerol O-acyltransferase 1 (Homo sapiens, UniProt O75907); test: Inhibition of human DGAT1 expressed in baculovirus infected Sf9 cells using [14C]oleoyl-CoA after 15 mins by TLC analysis
T2 sequence (O75907 whole entry): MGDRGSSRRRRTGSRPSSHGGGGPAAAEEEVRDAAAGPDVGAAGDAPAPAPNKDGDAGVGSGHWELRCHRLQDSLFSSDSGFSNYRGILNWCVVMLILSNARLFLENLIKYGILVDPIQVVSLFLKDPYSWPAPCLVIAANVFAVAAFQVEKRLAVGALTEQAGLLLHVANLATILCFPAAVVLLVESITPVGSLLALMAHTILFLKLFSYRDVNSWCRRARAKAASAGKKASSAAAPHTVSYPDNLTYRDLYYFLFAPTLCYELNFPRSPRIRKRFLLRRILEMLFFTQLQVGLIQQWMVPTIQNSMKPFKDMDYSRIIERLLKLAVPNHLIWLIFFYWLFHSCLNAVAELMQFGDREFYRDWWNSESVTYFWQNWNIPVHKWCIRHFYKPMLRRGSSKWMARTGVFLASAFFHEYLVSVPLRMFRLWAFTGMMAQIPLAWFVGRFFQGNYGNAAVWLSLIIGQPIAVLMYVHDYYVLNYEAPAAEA

Mus musculus [6] = test: Antiobesity activity in C57BL/6 mouse assessed as reduction in body weight gain at 3 mg/kg, po BID for 4 weeks; type: functional; parameters: scale not given: the % may be the effect or the level left
In short: (§2)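 C57BL/6 mice fed a high-fat diet were dosed orally b.i.d. at 3 mg/kg as a 0.5% MC suspension for four weeks. Endpoints were body weight gain, total food intake, and mesenteric, perirenal and subcutaneous white adipose tissue weights.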

Mus musculus [7] = test: Antiobesity activity in C57BL/6 mouse assessed as reduction in mesenteric white adipose tissue weight at 3 mg/kg, po BID for 4 weeks; type: functional; parameters: scale not given: the % may be the effect or the level left; in short: as §2
Mus musculus [8] = test: Antiobesity activity in C57BL/6 mouse assessed as reduction in perirenal white adipose tissue weight at 3 mg/kg, po BID for 4 weeks; type: functional; parameters: scale not given: the % may be the effect or the level left; in short: as §2
Mus musculus [9] = test: Antiobesity activity in C57BL/6 mouse assessed as reduction in subcutaneous white adipose tissue weight at 3 mg/kg, po BID for 4 weeks; type: functional; parameters: scale not given: the % may be the effect or the level left; in short: as §2
Mus musculus [10] = test: Toxicity in C57BL/6 mouse assessed as effect on total food intake at 3 mg/kg, po BID for 4 weeks; type: organism-based; parameters: dose 3 mg/kg, route oral; conditions: in vivo, 672 h; in short: as §2
[11] = Solubility at pH 6.8; type: physicochemical; conditions: buffer

SMILES	IC50 [1] [nM]	remaining at 20 min, 1 µM [2] [%]	remaining at 20 min, 1 µM [3] [%]	remaining at 20 min, 1 µM [4] [%]	further results
CCOc1ccc(C(=O)NCCNC(=O)c2cn(-c3ccccc3)nc2C)cc1	260	5	5.8	2.5	
CCOc1ccc(C(=O)NC[C@@H](CO)NC(=O)c2cn(-c3ccccc3)nc2C(F)(F)F)cc1					IC50 [5]: > 10000 nM
CCOc1ccc(C(=O)NCCNC(=O)c2cn(-c3cccc(OCC)c3)nc2C(F)(F)F)cc1	600	7.4	7.1	6.5	
CCOc1ccc(C(=O)NCCNC(=O)c2cn(-c3ccc(Cl)cc3)nc2C(F)(F)F)cc1	1500	4.5	7.2	3.4	
CCOc1ccc(C(=O)NCCNC(=O)c2cn(-c3ccncc3)nc2C(F)(F)F)cc1	> 10000				
O=C(NCCNC(=O)c1cn(-c2ccccc2)nc1C(F)(F)F)c1ccc(-n2cccn2)cc1	400	5.9	6.5	3.5	
CCOc1ccc(C(=O)NCCNC(=O)c2cn(-c3ccccc3O)nc2C(F)(F)F)cc1	610	5.7	18	0.5	
O=C(NCCNC(=O)c1cn(-c2ccccc2)nc1C(F)(F)F)c1ccc(OCC(F)(F)F)nc1	44	2.1	0.4	0	Activity (Mus musculus [6]): -75%; Activity (Mus musculus [7]): -25%; Activity (Mus musculus [8]): -12%; Activity (Mus musculus [9]): -2.8%; Activity (Mus musculus [10]): Non-toxic
CCOc1ccc(C(=O)NCCNC(=O)c2cn(-c3ccccn3)nc2C(F)(F)F)cc1	91	14	10	7	
CCOc1ccc(C(=O)NCCNC(=O)c2cn(-c3ccccc3)nc2C(F)(F)F)cn1	87	5.1	3.4	2.5	
CCOc1ccc(C(=O)NCCNC(=O)c2cn(Cc3ccccc3)nc2C(F)(F)F)cc1		5.5	18	7.5	
CCOc1ccc(C(=O)NCCNC(=O)c2nn(-c3ccccc3)cc2C)cc1	1200	12	12	14	
CCOc1cc(C)c(C(=O)CCC(=O)Nc2nc(-c3ccccc3)c(Cc3ccccc3)s2)cc1OCC		13	11	16	solubility [11]: 0.08 µg/mL (≈ 0.151 µM)
O=C(NCCNC(=O)c1cn(-c2ccccc2)nc1C(F)(F)F)c1ccc(Cl)nc1	370	2.2	1.1	0	
CCOc1cccc(C(=O)NCCNC(=O)c2cn(-c3ccccc3)nc2C(F)(F)F)c1	5100	14	8.3	19	
CCOc1ccc(C(=O)NC[C@H](CO)NC(=O)c2cn(-c3ccccc3)nc2C(F)(F)F)cc1					IC50 [5]: > 10000 nM
O=C(NCCNC(=O)c1cn(-c2ccccc2)nc1C(F)(F)F)c1ccc(Cl)cn1	1200	4.8	2.6	1.8	
CCOc1ccc(C(=O)N[C@H](CO)CNC(=O)c2cn(-c3ccccc3)nc2C(F)(F)F)cc1					IC50 [5]: > 10000 nM
CCOc1ccc(C(=O)NCCNC(=O)c2cn(C3CCCCC3)nc2C(F)(F)F)cc1	650	8.7	11	7.8	
CCOc1ccc(C(=O)N[C@@H](CO)CNC(=O)c2cn(-c3ccccc3)nc2C(F)(F)F)cc1					IC50 [5]: > 10000 nM
CCOc1ccc(C(=O)NCCNC(=O)c2cn(-c3cccnc3)nc2C(F)(F)F)cc1	3400				
CCOc1ccc(C(=O)NCCNC(=O)c2cn(-c3ccccc3)nc2C(F)(F)F)cc1	77	9	6.5	7	solubility [11]: 1.1 µg/mL (≈ 2.46 µM)
CCOc1ccc(C(=O)NCCNC(=O)c2nc(-c3ccccc3)c(Cc3ccccc3)s2)cc1		10	14	17	solubility [11]: < 0.05 µg/mL
CCOc1ccc(C(=O)NCCNC(=O)c2cn(-c3ccc(OCC)cc3)nc2C(F)(F)F)cc1	380	7.5	8.7	14	
